Experiments:
Assay type in all cases: functional, Salmonella enterica subsp. enterica serovar Typhimurium
Salmonella typhimurium [1] = assay: Antimicrobial activity against Salmonella enterica serovar Typhimurium S21-3 acrAB::Kan with GyrA S83F, ParC S80I mutation
How it was run: (§1)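 MICs measured by broth microdilution on the Sensititre automated system and interpreted by CLSI broth microdilution standards. Ciprofloxacin was also tested by agar dilution, widening the range to 0.0075–128 μg/ml. Quality control strains were E. coli ATCC 25922 and 35218, E. faecalis ATCC 29212, S. aureus ATCC 29213 and P. aeruginosa ATCC 27853.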

Salmonella typhimurium [2] = assay: Antimicrobial activity against Salmonella enterica serovar Typhimurium S21-3 with GyrA S83F, ParC S80I mutation; how it was run: as §1
Salmonella typhimurium [3] = assay: Antimicrobial activity against Salmonella enterica serovar Typhimurium S21-1 tolC::Kan with GyrA S83F mutation; how it was run: as §1
Salmonella typhimurium [4] = assay: Antimicrobial activity against Salmonella enterica serovar Typhimurium S21 acrAB::Kan
How it was run: (§2)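 MICs by automated broth microdilution panels, interpreted to CLSI broth microdilution standards. Ciprofloxacin additionally tested by agar dilution across 0.0075 to 128 μg/ml. Quality control strains: E. coli ATCC 25922 and 35218, Enterococcus faecalis ATCC 29212, S. aureus ATCC 29213, P. aeruginosa ATCC 27853. Test strains are kanamycin-marked deletion mutants of ground-beef isolate S21.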

Salmonella typhimurium [5] = assay: Antimicrobial activity against Salmonella enterica serovar Typhimurium S21-4 tolC::Kan with GyrA S83F, ParC S80I mutation; how it was run: as §1
Salmonella typhimurium [6] = assay: Antimicrobial activity against Salmonella enterica serovar Typhimurium CHS38 with GyrA D87G mutation; how it was run: as §1
Salmonella typhimurium [7] = assay: Antimicrobial activity against Salmonella enterica serovar Typhimurium CHS18 tolC::Kan with GyrA S38F mutation; how it was run: as §1
Salmonella typhimurium [8] = assay: Antimicrobial activity against Salmonella enterica serovar Typhimurium S21-4 with GyrA S83F, ParC S80I mutation; how it was run: as §1
Salmonella typhimurium [9] = assay: Antimicrobial activity against Salmonella enterica serovar Typhimurium CHS18 with GyrA S38F mutation; how it was run: as §1
Salmonella typhimurium [10] = assay: Antimicrobial activity against Salmonella enterica serovar Typhimurium CHS18 gyrA+ with GyrA S38F mutation; how it was run: as §1
Salmonella typhimurium [11] = assay: Antimicrobial activity against Salmonella enterica serovar Typhimurium CS3 gyrA+ with GyrA S83F, D87N, ParC S80I mutation; how it was run: as §1
Salmonella typhimurium [12] = assay: Antimicrobial activity against Salmonella enterica serovar Typhimurium S21-1 GyrA S83F mutant; how it was run: as §1
Salmonella typhimurium [13] = assay: Antimicrobial activity against Salmonella enterica serovar Typhimurium CHS38 acrAB::Kan with GyrA D87G mutation; how it was run: as §1
Salmonella typhimurium [14] = assay: Antimicrobial activity against Salmonella enterica serovar Typhimurium CHS14 gyrA+ with GyrA D87G mutation; how it was run: as §1
Salmonella typhimurium [15] = assay: Antimicrobial activity against Salmonella enterica serovar Typhimurium CHS14 with GyrA D87G mutation; how it was run: as §1
Salmonella typhimurium [16] = assay: Antimicrobial activity against Salmonella enterica serovar Typhimurium CS9 gyrA+ with GyrA S83F, D87N, ParC S80I mutation; how it was run: as §1
Salmonella typhimurium [17] = assay: Antimicrobial activity against Salmonella enterica serovar Typhimurium CHS38 tolC::Kan with GyrA D87G mutation; how it was run: as §1
Salmonella typhimurium [18] = assay: Antimicrobial activity against Salmonella enterica serovar Typhimurium S21-3 gyrA+ with ParC S80I mutation; how it was run: as §1
Salmonella typhimurium [19] = assay: Antimicrobial activity against Salmonella enterica serovar Typhimurium S21-2 gyrA+ with ParC S80I mutation; how it was run: as §1
Salmonella typhimurium [20] = assay: Antimicrobial activity against Salmonella enterica serovar Typhimurium CS1 acrAB::Kan with GyrA S83F, D87N, ParC S80I mutation; how it was run: as §1
Salmonella typhimurium [21] = assay: Antimicrobial activity against Salmonella enterica serovar Typhimurium S21-2 acrAB::Kan with GyrA S83F, ParC S80I mutation; how it was run: as §1
Salmonella typhimurium [22] = assay: Antimicrobial activity against Salmonella enterica serovar Typhimurium CS1 gyrA+ with GyrA S83F, D87N, ParC S80I mutation; how it was run: as §1
Salmonella typhimurium [23] = assay: Antimicrobial activity against Salmonella enterica serovar Typhimurium CS3 with GyrA S83F, D87N, ParC S80I mutation; how it was run: as §1
Salmonella typhimurium [24] = assay: Antimicrobial activity against Salmonella enterica serovar Typhimurium S21 tolC::Kan; how it was run: as §2
Salmonella typhimurium [25] = assay: Antimicrobial activity against Salmonella enterica serovar Typhimurium S21 gyrA+; how it was run: as §1
Salmonella typhimurium [26] = assay: Antimicrobial activity against Salmonella enterica serovar Typhimurium S21-3 tolC::Kan with GyrA S83F, ParC S80I mutation; how it was run: as §1
Salmonella typhimurium [27] = assay: Antimicrobial activity against Salmonella enterica serovar Typhimurium S21-4 gyrA+ with ParC S80I mutation; how it was run: as §1
Salmonella typhimurium [28] = assay: Antimicrobial activity against Salmonella enterica serovar Typhimurium CHS14 tolC::Kan with GyrA D87G mutant; how it was run: as §1
Salmonella typhimurium [29] = assay: Antimicrobial activity against Salmonella enterica serovar Typhimurium S21-2 with GyrA S83F, ParC S80I mutation; how it was run: as §1
Salmonella typhimurium [30] = assay: Antimicrobial activity against Salmonella enterica serovar Typhimurium S21; how it was run: as §1
Salmonella typhimurium [31] = assay: Antimicrobial activity against Salmonella enterica serovar Typhimurium CS1 tolC::Kan with GyrA S83F, D87N, ParC S80I mutation; how it was run: as §1
Salmonella typhimurium [32] = assay: Antimicrobial activity against Salmonella enterica serovar Typhimurium CHS14 acrAB::Kan with GyrA D87G mutation; how it was run: as §1
Salmonella typhimurium [33] = assay: Antimicrobial activity against Salmonella enterica serovar Typhimurium CS3 acrAB::Kan with GyrA S83F, D87N, ParC S80I mutation; how it was run: as §1
Salmonella typhimurium [34] = assay: Antimicrobial activity against Salmonella enterica serovar Typhimurium CS9 acrAB::Kan with GyrA S83F, D87N, ParC S80I mutation; how it was run: as §1
Salmonella typhimurium [35] = assay: Antimicrobial activity against Salmonella enterica serovar Typhimurium S21-1 gyrA+; how it was run: as §1
Salmonella typhimurium [36] = assay: Antimicrobial activity against Salmonella enterica serovar Typhimurium CHS18 acrAB::Kan with GyrA S38F mutation; how it was run: as §1
Salmonella typhimurium [37] = assay: Antimicrobial activity against Salmonella enterica serovar Typhimurium CS9 with GyrA S83F, D87N, ParC S80I mutation; how it was run: as §1
Salmonella typhimurium [38] = assay: Antimicrobial activity against Salmonella enterica serovar Typhimurium S21-2 tolC::Kan with GyrA S83F, ParC S80I mutation; how it was run: as §1
Salmonella typhimurium [39] = assay: Antimicrobial activity against Salmonella enterica serovar Typhimurium S21-4 acrAB::Kan with GyrA S83F, ParC S80I mutation; how it was run: as §1
Salmonella typhimurium [40] = assay: Antimicrobial activity against Salmonella enterica serovar Typhimurium CHS38 gyrA+ with GyrA D87G mutation; how it was run: as §1
Salmonella typhimurium [41] = assay: Antimicrobial activity against Salmonella enterica serovar Typhimurium CS9 tolC::Kan with GyrA S83F, D87N, ParC S80I mutation; how it was run: as §1
Salmonella typhimurium [42] = assay: Antimicrobial activity against Salmonella enterica serovar Typhimurium CS1 with GyrA S83F, D87N, ParC S80I mutation; how it was run: as §1
Salmonella typhimurium [43] = assay: Antimicrobial activity against Salmonella enterica serovar Typhimurium GyrA S21-1 acrAB::Kan with GyrA S83F mutation; how it was run: as §1
Salmonella typhimurium [44] = assay: Antimicrobial activity against Salmonella enterica serovar Typhimurium CS3 tolC::Kan with GyrA S83F, D87N, parC S80I mutation; how it was run: as §1

Measured: MIC

CN1C[C@@H]2C[C@H]1CN2c1cc2c(cc1F)c(=O)c(C(=O)O)cn2C1CC1 [DANOFLOXACIN]
0.06 µg/mL: Salmonella typhimurium [3] | Salmonella typhimurium [7] | Salmonella typhimurium [10] | Salmonella typhimurium [11] | Salmonella typhimurium [16] | Salmonella typhimurium [22] | Salmonella typhimurium [43]
0.12 µg/mL: Salmonella typhimurium [21] | Salmonella typhimurium [38]
< 0.015 µg/mL: Salmonella typhimurium [4] | Salmonella typhimurium [17] | Salmonella typhimurium [24] | Salmonella typhimurium [40]
1 µg/mL: Salmonella typhimurium [19]
0.25 µg/mL: Salmonella typhimurium [1] | Salmonella typhimurium [5] | Salmonella typhimurium [6] | Salmonella typhimurium [15] | Salmonella typhimurium [26] | Salmonella typhimurium [39]
0.5 µg/mL: Salmonella typhimurium [9] | Salmonella typhimurium [12]
0.03 µg/mL: Salmonella typhimurium [13] | Salmonella typhimurium [14] | Salmonella typhimurium [25] | Salmonella typhimurium [28] | Salmonella typhimurium [30] | Salmonella typhimurium [32] | Salmonella typhimurium [35] | Salmonella typhimurium [36]
2 µg/mL: Salmonella typhimurium [18]
> 16 µg/mL: Salmonella typhimurium [2] | Salmonella typhimurium [8] | Salmonella typhimurium [23] | Salmonella typhimurium [37] | Salmonella typhimurium [42]
4 µg/mL: all other assays above
